Assay results gathered from unrelated publications.
Lines come from different studies, so protocols differ.
FGFR2: Fibroblast growth factor receptor 2 (FGFR2, Homo sapiens, UniProt P21802)
FGFR2 N549H: Fibroblast growth factor receptor 2 (FGFR2, Homo sapiens, UniProt P21802, N549H)

CCCS(=O)(=O)Nc1ccc(F)c(C(=O)c2c[nH]c3ncc(-c4ccc(Cl)cc4)cc23)c1F — inhibition (FGFR2; enzyme activity, inhibitor; 1 µM): < 10%
CCN(CC)CCNC(=O)c1c(C)[nH]c(/C=C2\C(=O)Nc3ccc(F)cc32)c1C — inhibition (FGFR2 N549H; cell-free assay; 10 µM): 95%
CS(=O)(=O)Nc1cccc(-c2csc(NC(=O)CSc3nc4nccnc4c(=O)n3CCc3ccccc3)n2)c1 — inhibition (FGFR2; enzyme activity, inhibitor; 10 µM): -2%
CNC(=O)c1cc(Oc2ccc(NC(=O)Nc3ccc(Cl)c(C(F)(F)F)c3)cc2)ccn1 — inhibition (FGFR2 N549H; cell-free assay; 10 µM): 100%
COc1cc2nccc(Oc3ccc(NC(=O)c4c5n(n(-c6ccc(F)cc6)c4=O)CCCC5)cc3)c2cc1OC — inhibition (FGFR2; enzyme activity, inhibitor; 0.1 µM): 0%
O=C(CSc1nc2nccnc2c(=O)n1CCc1ccccc1)Nc1nccs1 — inhibition (FGFR2; enzyme activity, inhibitor; 10 µM): 3%
CC/C(=N\NC(=O)NCc1cccc(O)c1)c1ccc(O)c(C)c1O — inhibition (FGFR2; enzyme activity, inhibitor; 0.1 µM): 7.7%
COc1cc2ncnc(Nc3ccc(Oc4ccccc4)cc3C)c2cc1OC — inhibition (FGFR2; enzyme activity, inhibitor; 1 µM): 8%
C=CC(=O)Nc1cc(Nc2nccc(Nc3cc(Cl)c(F)cc3C(C)(C)O)n2)c(OC)cc1N1CC[C@@H](N(C)C)C1 — inhibition (FGFR2; enzyme activity, inhibitor; 1 µM): 10%
CSc1nc(C)c(-c2ccnc(Nc3ccc(N4CCOCC4)cc3)c2)[nH]1 — inhibition (FGFR2; cell-free assay, inhibitor; 10 µM): 44.9%
CNc1cccc2cc(C(=O)Nc3ccc(C(=O)O)cc3)c(=O)[nH]c12 — inhibition (FGFR2 N549H; enzyme activity, inhibitor; 10 µM): 2.8%
Cc1ccc(Nc2nccc(N(C)c3ccc4c(C)n(C)nc4c3)n2)cc1S(N)(=O)=O — inhibition (FGFR2 N549H; cell-free assay; 10 µM): 96%
CN(C)C1CCN(CC#Cc2nn(C3CCCC3)c3nc(NCc4ccccc4)ncc23)C1 (stereo not drawn) — inhibition (FGFR2; enzyme activity, inhibitor, FRET; 10 µM): 46%
COc1cc2ncnc(Nc3ccc(Oc4ccccc4)c(C)c3C)c2cc1OC — inhibition (FGFR2; enzyme activity, inhibitor; 1 µM): 3%
CNC(=O)c1cc2c(Oc3ccc(NC(=O)C4(C(=O)Nc5ccc(F)cc5)CC4)cc3)ccnc2cc1OC — inhibition (FGFR2 N549H; enzyme activity, inhibitor, radiometric; 1 µM): 95%
